A short description of assay [1]: Evaluated for inhibition of ET-1 induced Calcium channel [Ca+2]i in CHO-K1 cells transfected with the rat ETA-expression plasmid DNA at 10E-6M; range- 50-70%. The format is functional. In short, it runs like this:
(§1)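 Rat ETA receptor plasmid transfected into CHO-K1 cells by lipofection. Cells preloaded with fura-2 AM, then stimulated with ET-1 at 10^-7 M. The rise in [Ca2+]i was read ratiometrically, with excitation at 340/380 nm and emission at 510 nm. The ET-1 response alone was set as 100%, and inhibition by compounds is expressed relative to it.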

Assay [2] can be described thus: Evaluated for inhibition of ET-1 induced Calcium channel [Ca+2]i in CHO-K1 cells transfected with the rat ETA-expression plasmid DNA. In kind it is functional, cell-based. In short, it runs like this:
as §1

Assay [3] can be described thus: Evaluated for inhibition of ET-1 induced Calcium channel [Ca+2]i in CHO-K1 cells transfected with the rat ETA-expression plasmid DNA at 10E-6M. The format is functional. The essentials:
as §1

Another assay relates to CHO-K1. Briefly: Evaluated for inhibition of ET-1 induced Calcium channel [Ca+2]i in CHO-K1 cells transfected with the rat ETA-expression plasmid DNA at 10E-6M; Low inhibition. The format is functional, cell-based. The essentials:
as §1

A short description of assay [4]: Evaluated for inhibition of ET-1 induced Calcium channel [Ca+2]i in CHO-K1 cells transfected with the rat ETA-expression plasmid DNA at 10 nM. The format is functional. In short, it runs like this:
as §1

Each structure is given as a SMILES string. Non-standard residues stand in square brackets, D forms with d. Residues, ends and D or L forms follow the SMILES beside them. A value given as a limit tells only on which side of the number the result lay.

Turning to `CC1(c2ccc(OCC(=O)O)cc2)c2cc(C(=O)O)sc2C(=O)c2c1c1ccccc1n2Cc1ccccc1` (configuration not stated), the inhibition at 1 µM in assay [1] is less than 70%. On to `CC1(c2ccc(O)cc2)c2cc(C(=O)O)sc2C(=O)c2c1c1ccccc1n2Cc1ccccc1` (configuration not stated), for which the half-maximal inhibitory concentration (IC50) in assay [2] was roughly 10 nM. Further, in assay [3], the inhibition at 1 µM is greater than 75%. On to `COc1cccc(C2(C)c3cc(C(=O)O)sc3C(=O)c3c2c2ccccc2n3Cc2ccccc2)c1` (configuration not stated), for which the inhibition entry in the assay with CHO-K1 was “Weak inhibition”.

For the molecule `CC1(c2ccccc2)c2cc(C(=O)O)sc2C(=O)c2c1c1ccccc1n2Cc1ccc(OCC(=O)O)cc1` (configuration not stated), in the assay with CHO-K1, the inhibition entry is “Weak inhibition”. With `Cn1c2c(c3ccccc31)C(C)(c1cccc(CCCC(=O)O)c1)c1cc(C(=O)O)sc1C2=O` (configuration not stated), the inhibition at 1 µM in assay [3] was greater than 75%. Consider `COc1ccc(C2(C)c3cc(C(=O)O)sc3C(=O)c3c2c2ccccc2n3Cc2ccccc2)cc1` (configuration not stated), for which, in the assay on CHO-K1, the inhibition result is “Weak inhibition”. The same measure, in the same setting: the value for `CC1(c2cccc(CC(=O)O)c2)c2cc(C(=O)O)sc2C(=O)c2c1c1ccccc1n2Cc1ccccc1` (configuration not stated) was “Weak inhibition”. `CCCOc1ccc2c(c1)[C@@H](c1ccc(OC)cc1OCC(=O)O)[C@H](C(=O)O)[C@H]2c1ccc2c(c1)OCO2` [SB-209670]: the inhibition at 0.01 µM in assay [4] was roughly 85%. As for `COc1cccc(C2(C)c3cc(C(=O)O)sc3C(=O)c3c2c2ccccc2n3C)c1` (configuration not stated), in assay [1], the inhibition at 1 µM is less than 70%.

Consider `CC(C)C[C@@H]1NC(=O)[C@@H](C(C)C)NC(=O)[C@@H]2CCCN2C(=O)[C@@H](CC(=O)O)NC(=O)[C@@H](Cc2c[nH]c3ccccc23)NC1=O` [BQ-123] (cyclo(L[dW][dD]P[dV])), for which the inhibition at 1 µM in assay [3] was roughly 60%. `COc1ccc(Cn2c3c(c4ccccc42)C(C)(c2ccccc2)c2cc(C(=O)O)sc2C3=O)cc1` (configuration not stated): the inhibition result in the assay with CHO-K1 was “Weak inhibition”. Take `Cn1c2c(c3ccccc31)C(C)(c1cccc(CC(=O)O)c1)c1cc(C(=O)O)sc1C2=O` (configuration not stated): in assay [3], the inhibition at 1 µM was greater than 75%. On the same count and under the same terms, the value for `Cn1c2c(c3ccccc31)C(C)(c1ccc(OCC(=O)O)cc1)c1cc(C(=O)O)sc1C2=O` (configuration not stated) was greater than 75%. In the case of `CC1(c2ccccc2)c2cc(C(=O)O)sc2C(=O)c2c1c1ccccc1n2Cc1ccc(O)cc1` (configuration not stated), the inhibition entry with CHO-K1 is “Weak inhibition”. As to `Cn1c2c(c3ccccc31)C(C)(c1ccc(OCCCC(=O)O)cc1)c1cc(C(=O)O)sc1C2=O` (configuration not stated), the inhibition at 1 µM in assay [3] was greater than 75%. With `CC1(c2cccc(O)c2)c2cc(C(=O)O)sc2C(=O)c2c1c1ccccc1n2Cc1ccccc1` (configuration not stated), in assay [1], the inhibition at 1 µM was less than 70%.

The values above are taken from ChEMBL document CHEMBL1148428, “Carbazolothiophene-2-carboxylic acid derivatives as endothelin receptor antagonists” (Bioorg Med Chem Lett, 2004).
